Assay results collected from several papers.
Compare with care: the assays were run in different laboratories.
Sample: plasma

Compound | system | setting | half-life [h]
CO[C@@H]1[C@H](OC(=O)N2CC(CCN3CCOCC3)C2)CC[C@]2(CO2)[C@H]1[C@@]1(C)O[C@@H]1CC=C(C)C | human | subcutaneous, 4.8 mg, single dose, healthy volunteers | 0.91
C#C[C@]1(COP(=O)(O)OP(=O)(O)OP(=O)(O)O)O[C@@H](n2cnc3c(N)nc(F)nc32)C[C@@H]1O | human | oral, 400 mg, single dose | 143
CS(=O)(=O)n1cc2c(n1)CN([C@H]1CO[C@H](c3cc(F)ccc3F)[C@@H](N)C1)C2 | male human | oral, 10 mg, single dose, fasted | 49.9
COCCOc1cnc2ccn([C@H](C)c3nnc4c(F)cc(-c5cnn(C)c5)cn34)c(=O)c2c1 | human | oral, 200 mg, multiple doses, once daily, patients | 8.3
CC(C)(O)c1ccccc1-c1ccc2[nH]c(/C=C/c3ccc(C(F)(F)F)cc3)nc2c1 | male human | oral, 30 mg, single dose, fasted, healthy volunteers | 82.6
C[C@@H](Nc1cc(F)cc(F)c1)c1cc(C(=O)N(C)C)cc2c(=O)cc(N3CCOCC3)oc12 | human | oral, 120 mg, patients | 4.62
CCNCCCNC/C=C\CNCCCNCC | human | intravenous, 150 mg, patients, infusion | 0.2
COc1ccc(-n2nc(C(N)=O)c3c2C(=O)N(c2ccc(N4CCCCC4=O)cc2)CC3)cc1 | human | oral, 10 mg, single dose, healthy volunteers | 12.7
COc1ccc([C@@H]2CN(C(=O)[C@@H](O)CO)C[C@@]2(C)[C@@H](C)O)cc1OC1CN(c2ccc(C)cn2)C1 | human | oral, 5 mg, single dose, healthy volunteers | 11.9
NS(=O)(=O)NCCNc1nonc1C(=NO)Nc1ccc(F)c(Br)c1 | human | oral, 700 mg, multiple doses, twice daily, steady state, patients | 3
CC(C)(Sc1ccncc1-c1ccc(C#N)c2ccccc12)C(=O)O | male human | oral, 20 mg, single dose, fed, healthy volunteers | 13.8
O=C(Nc1c(Cl)cncc1Cl)c1ccc(OC(F)F)c(OCC2CC2)c1 | human | oral, 0.25 mg, single dose | 20.9
CC(C)n1cc(C#N)c2cc(-n3cc(C(=O)O)cn3)ccc21 | human | oral, 200 mg, single dose, fasted, healthy volunteers | 13.3
Cn1cc(-c2ccc(S(=O)(=O)[C@@H]3C[C@@H](C(=O)NC4(C#N)CC4)N(C(=O)C4(C(F)(F)F)CC4)C3)c(C(F)(F)F)c2)cn1 | human | oral, 300 mg, single dose, fasted, healthy volunteers | 16
Cc1nc(C(=O)NCC(=O)O)c(O)c2ccc(Oc3ccccc3)cc12 | human | oral, 100 mg, single dose, healthy volunteers | 11.7
CC(=O)Oc1ccccc1C(=O)O | human | oral, 650 mg, healthy volunteers | 0.53
COc1cc(C(=O)NC2CCN(C)CC2)c(F)cc1Nc1ncc(C(F)(F)F)c(Oc2cccc3c2C(=O)N(C)C3)n1 | human | oral, 50 mg, multiple doses, once daily, patients | 21.5
Cc1cc(Nc2ncc(Cl)c(Nc3ccccc3S(=O)(=O)C(C)C)n2)c2c(c1C1CCN(C)CC1)C[C@@H](C)O2 | human | oral, 160 mg, single dose, fasted, healthy volunteers | 34.6
CC(C)[C@](O)(c1ccc2cc(OC(F)F)c(OC(F)F)cc2c1)c1c[nH]nn1 | female human | oral, 450 mg, single dose | 6.4
